The record followed here is ChEMBL document CHEMBL1132695, “2-(diethylamino)thieno1,3ŏxazin-4-ones as stable inhibitors of human leukocyte elastase” (J Med Chem, 1999).

SMILES strings stand for the structures.

The target in data set [1] is T1, Neutrophil elastase (Homo sapiens, UniProt P08246).
T1 sequence (P08246 whole entry): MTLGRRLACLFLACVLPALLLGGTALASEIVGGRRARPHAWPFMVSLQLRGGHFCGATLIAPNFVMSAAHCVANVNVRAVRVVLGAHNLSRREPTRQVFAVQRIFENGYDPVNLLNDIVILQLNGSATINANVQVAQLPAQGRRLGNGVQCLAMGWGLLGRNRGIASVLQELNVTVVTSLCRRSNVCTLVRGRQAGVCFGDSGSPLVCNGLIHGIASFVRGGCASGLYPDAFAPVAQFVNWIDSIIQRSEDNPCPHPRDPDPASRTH
Description: (§1) Inhibitory activity against human leukocyte elastase. The gist of the method: (§2)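 Elastase purified from human leukocytes by affinity chromatography; enzyme stock diluted into 50 mM sodium phosphate, 500 mM NaCl, pH 7.8. Substrate Suc-Ala-Ala-Pro-Val-pNA at 100 μM final (1.3 Km); inhibitor in DMSO added to cuvette. Progress-curve method at 25 °C, at least five inhibitor concentrations for oxazinones (single 2 μM for thiazinones); curves fitted for kobs, giving Kd, Ki, kon (acylation) and koff (deacylation).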

Data set [2] concerns the target T2, Neutrophil elastase (Homo sapiens) (UniProt P08246).
T2 sequence (whole entry): T1 sequence (P08246 whole entry)
Description: Kon was the acylation association equilibrium rate constant of a competitive inhibition of human leukocyte elastase(HLE). The gist of the method: as §2

The nature of data set [3]: The alkaline hydrolysis second order rate constant(K OH) taken as log K.
The target of data set [4] is T2, Neutrophil elastase (Homo sapiens). The experiment in a line: Koff was the deacylation association equilibrium rate constant of a competitive inhibition human leukocyte elastase(HLE). Summed up:
as §2

A short description of data set [5]: The alkaline hydrolysis second order rate constant(K OH) of the compound. It counts as ADME. The gist of the method:
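Spectrophotometric hydrolysis in aqueous buffer pH 11.25 at 25 °C; loss of long-wavelength UV chromophore followed at 335 nm as first-order exponential decay. Compounds from DMSO stocks, final 15–20 μM, 5% DMSO final. Second-order rate constant kOH- calculated from first-order rates.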

In data set [6] the target is T1, Neutrophil elastase. Described as §1. The gist of the method:
as §2
The source holds these as a separate data set.

The target in data set [7] is T1, Neutrophil elastase. The description is as §1. Summed up: as §2
This is another data set of the same source.

One may read the Ki as a measure of affinity in units of concentration, obtained from inhibition or displacement. A lower Ki goes with a stronger hold on the target. As to `CCN(CC)c1nc2sc3c(c2c(=O)o1)CCCCC3`, the values for the Ki in data set [1] and in data set [6] were 0.0437 µM and 0.044 µM, respectively. This compound also registered a k on in data set [2] of 990 M⁻¹ s⁻¹. Besides, in data set [3], the Log K was -1.42. Also, the k off in data set [4] worked out at 4.3e-05 s⁻¹. In addition, the K in data set [5] turned out to be 0.038 M⁻¹ s⁻¹.
With `CCN(CC)c1nc2sc3c(c2c(=O)o1)C(C)CCC3` (stereo not drawn), the Ki in data set [1] was 0.204 µM; in data set [6], 0.21 µM. For the same compound, in data set [2], the k on came out at 63 M⁻¹ s⁻¹. Also, the Log K in data set [3] was -1.41. For the same compound, in data set [4], the k off was determined as 1.3e-05 s⁻¹. In data set [5], this compound gave a K of 0.039 M⁻¹ s⁻¹.
Consider `CCN(CC)c1nc2sc3ccccc3c2c(=O)o1`, for which the results for the Ki in data set [1] and in data set [6] were 0.00575 µM and 0.0058 µM, respectively. Further, in data set [2], the k on was found to be 9500 M⁻¹ s⁻¹. In addition, the Log K in data set [3] is -1.13. Besides, the k off in data set [4] was found to be 5.5e-05 s⁻¹. The compound also showed a K in data set [5] of 0.075 M⁻¹ s⁻¹.
What is called Kd is the free concentration of one partner at which half of the binding sites on the other are occupied at equilibrium, for simple one-to-one binding. In turn, `CCN(CC)c1nc2scc(C)c2c(=O)o1` gave a Ki in data set [1] of 0.447 µM. This compound had a k on in data set [2] of 140 M⁻¹ s⁻¹. The Log K in data set [3] is -1.14. For the same compound, the k off in data set [4] was found to be 6.4e-05 s⁻¹. In data set [5], this compound showed a K of 0.073 M⁻¹ s⁻¹. Further, in data set [6], the Kd came out at 5.5 µM and the Ki is 0.45 µM.
As for `CCN(CC)c1nc2sc3c(c2c(=O)o1)CCCC3`, the Ki in data set [1] is 0.0126 µM; in data set [6] it was 0.013 µM. The compound further yielded a k on in data set [2] of 2500 M⁻¹ s⁻¹. The same compound registered a Log K in data set [3] of -1.49. Further, the k off in data set [4] stood at 3.2e-05 s⁻¹. Besides, in data set [5], the K was 0.032 M⁻¹ s⁻¹.
On to `CCN(CC)c1nc2sc3c(c2c(=O)o1)CCC3`, for which the figures for the Ki in data set [1] and in data set [6] were 0.0126 µM and 0.013 µM, respectively. Also, the k on in data set [2] was 3600 M⁻¹ s⁻¹. Moreover, in data set [3], the Log K was -1.03. The k off in data set [4] came to 4.5e-05 s⁻¹. Besides, the K in data set [5] amounted to 0.094 M⁻¹ s⁻¹.
With `CCN(CC)c1nc2ccsc2c(=O)o1`, the results for the Ki in data set [7] and in data set [6] were 0.132 µM and 0.13 µM, respectively. Also, the k on in data set [2] stood at 330 M⁻¹ s⁻¹. In addition, the Log K in data set [3] was -0.95. In addition, in data set [4], the k off worked out at 4.3e-05 s⁻¹. Moreover, the K in data set [5] stood at 0.11 M⁻¹ s⁻¹.
With `CCN(CC)c1nc2ccccc2c(=O)o1`, the Ki in data set [1] was 0.302 µM; in data set [6], 0.31 µM. In data set [2], this compound yielded a k on of 2600 M⁻¹ s⁻¹. This compound yielded a Log K in data set [3] of 0.77. The k off in data set [4] amounted to 0.00079 s⁻¹. Besides, in data set [5], the K amounted to 5.9 M⁻¹ s⁻¹.
Consider `CCN(CC)c1nc2sccc2c(=O)o1`, for which the figures for the Ki in data set [1] and in data set [6] were 0.257 µM and 0.26 µM, respectively. In data set [2], this compound displayed a k on of 530 M⁻¹ s⁻¹. Further, in data set [3], the Log K was -0.91. In data set [4], this compound gave a k off of 0.00014 s⁻¹. In addition, in data set [5], the K is 0.12 M⁻¹ s⁻¹.
On to `CCN(CC)c1nc2scc(C(C)C)c2c(=O)o1`, for which the Ki is 0.0132 µM in data set [1] and 0.013 µM in data set [6]. Further, the k on in data set [2] amounted to 10000 M⁻¹ s⁻¹. In data set [3], this compound yielded a Log K of -1.27. Further, the k off in data set [4] came to 0.00013 s⁻¹. For the same compound, the K in data set [5] is 0.054 M⁻¹ s⁻¹.
`CCN(CC)c1nc2sc(C(N)=O)c(C)c2c(=O)o1`: the Ki in data set [1] is 0.0912 µM. In data set [2], this compound displayed a k on of 4000 M⁻¹ s⁻¹. Moreover, the Log K in data set [3] is -0.4. In addition, the k off in data set [4] came out at 0.00036 s⁻¹. The compound further had a K in data set [5] of 0.4 M⁻¹ s⁻¹. In data set [6], binding was put at a Kd of 0.62 µM and the Ki amounted to 0.091 µM.
